Results from ChEMBL document CHEMBL4014306, “Pyrazolopyrimidines as Potent Stimulators for Transient Receptor Potential Canonical 3/6/7 Channels” (J Med Chem, 2017).
Values belong to the compound of their own block, whether it stands above or below them. Active and inactive are the calls of the source. No cut-off for these calls is given here.

What was measured:
Format in all cases: cell-based
[1] = molecular target: T1, Short transient receptor potential channel 3 (Homo sapiens) (UniProt Q13507); test: Agonist activity at human TRPC3 expressed in HEK293 cells assessed as increase in intracellular calcium level measured for 2.5 mins by Fluo-8-AM dye based fluorescence assay
T1 sequence (whole entry): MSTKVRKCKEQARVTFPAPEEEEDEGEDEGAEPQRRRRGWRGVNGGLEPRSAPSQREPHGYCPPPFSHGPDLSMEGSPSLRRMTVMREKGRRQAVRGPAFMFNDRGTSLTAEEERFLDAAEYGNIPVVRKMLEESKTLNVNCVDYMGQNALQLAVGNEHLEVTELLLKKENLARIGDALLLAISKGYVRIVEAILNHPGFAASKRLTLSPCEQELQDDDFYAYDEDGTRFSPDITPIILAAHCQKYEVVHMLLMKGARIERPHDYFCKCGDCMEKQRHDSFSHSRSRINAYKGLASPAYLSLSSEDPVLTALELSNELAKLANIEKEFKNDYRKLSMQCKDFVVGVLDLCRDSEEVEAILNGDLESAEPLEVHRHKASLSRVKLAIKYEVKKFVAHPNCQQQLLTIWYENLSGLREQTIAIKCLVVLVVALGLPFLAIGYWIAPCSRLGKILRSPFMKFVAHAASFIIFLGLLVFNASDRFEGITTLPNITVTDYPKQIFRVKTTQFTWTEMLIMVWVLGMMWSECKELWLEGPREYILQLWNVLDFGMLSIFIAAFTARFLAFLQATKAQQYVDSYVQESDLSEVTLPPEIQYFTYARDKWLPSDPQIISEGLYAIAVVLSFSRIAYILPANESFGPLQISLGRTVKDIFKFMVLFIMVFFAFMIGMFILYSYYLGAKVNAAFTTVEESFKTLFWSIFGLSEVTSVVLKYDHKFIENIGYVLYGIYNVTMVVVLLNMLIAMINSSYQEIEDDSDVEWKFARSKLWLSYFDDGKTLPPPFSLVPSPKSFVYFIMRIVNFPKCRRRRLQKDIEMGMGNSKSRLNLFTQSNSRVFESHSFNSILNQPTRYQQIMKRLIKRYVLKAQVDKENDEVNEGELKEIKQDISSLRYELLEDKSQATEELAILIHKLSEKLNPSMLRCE
In short: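 HEK293 cells stably expressing human TRPC3, run on a FlexStation at 32 °C. Loaded with FMP dye, or Fluo-type Ca2+ dye with 2 mM probenecid. Extracellular NaCl/HEPES saline, pH 7.4, with 2 mM Ca2+ (standard) or 0.5 mM Ca2+. Read as F/F0. In 0.5 mM Ca2+, FMP EC50 from a Hill fit, n = 6.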

[2] = molecular target: Transient receptor potential cation channel subfamily V member 1 (Homo sapiens) (UniProt Q8NER1); test: Inhibition of human TRPV1 expressed in HEK293 cells assessed as decrease in capsaicin-evoked increase in intracellular calcium level at 22 uM preincubated for 2 mins followed by capsaicin addition measured for 2.5 mins by Fluo8-AM dye-based fluorescence assay relative to control
Transient receptor potential cation channel subfamily V member 1 (Homo sapiens), sequence (Q8NER1 whole entry): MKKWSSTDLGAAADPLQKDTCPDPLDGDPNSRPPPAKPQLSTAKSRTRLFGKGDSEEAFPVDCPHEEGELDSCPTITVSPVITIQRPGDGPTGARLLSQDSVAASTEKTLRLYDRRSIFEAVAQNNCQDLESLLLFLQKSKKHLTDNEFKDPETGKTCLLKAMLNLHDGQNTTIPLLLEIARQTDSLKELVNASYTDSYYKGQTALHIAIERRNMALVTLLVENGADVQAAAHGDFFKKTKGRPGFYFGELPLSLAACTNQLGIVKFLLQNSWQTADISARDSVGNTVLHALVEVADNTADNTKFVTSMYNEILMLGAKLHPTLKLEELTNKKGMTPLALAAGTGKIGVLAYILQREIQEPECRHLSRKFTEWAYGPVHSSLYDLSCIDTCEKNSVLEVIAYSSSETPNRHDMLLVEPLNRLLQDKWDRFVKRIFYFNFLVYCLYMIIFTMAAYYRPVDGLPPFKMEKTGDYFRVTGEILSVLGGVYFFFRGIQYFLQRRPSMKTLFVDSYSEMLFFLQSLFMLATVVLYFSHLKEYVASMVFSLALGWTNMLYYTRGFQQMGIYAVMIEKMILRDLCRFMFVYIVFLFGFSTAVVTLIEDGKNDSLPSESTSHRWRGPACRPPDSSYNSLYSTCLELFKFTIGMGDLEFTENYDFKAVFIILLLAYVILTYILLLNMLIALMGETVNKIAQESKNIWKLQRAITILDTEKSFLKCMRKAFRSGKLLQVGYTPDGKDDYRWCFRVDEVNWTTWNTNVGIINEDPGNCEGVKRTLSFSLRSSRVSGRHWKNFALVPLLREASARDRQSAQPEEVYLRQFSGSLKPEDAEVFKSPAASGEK
In short: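 Same TRP panel as for the stimulation tests, with FMP dye for TRPC4 and M5 and Fluo8-AM for TRPA1, V1 and M8. Compound applied for 2 min before the channel agonist (TRPC4: 1 μM DAMGO). Inhibition of the agonist response measured on a FlexStation at 32 °C.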

Rattus norvegicus = organism: Rattus norvegicus; test: Agonist activity at TRPC6 in rat primary glomerular mesangial cells assessed as increase in intracellular calcium level at 1 uM in presence of TRPC inhibitor […] by Fluo4-AM dye-based fluorescence assay
In short: (§1)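 Rat glomerular mesangial cells, isolated by graded sieving from male Sprague–Dawley rats, collagenase-digested, cultured in RPMI 1640 with 17% FBS. Grown overnight on coverslips, then loaded with 10 μM Fluo4-AM and 0.02% pluronic F-127 for 1 h at 37 °C in 1 mM Ca2+ saline, pH 7.4. Compound at 1 μM. Confocal imaging, ex 488/em 515 nm, read as F/F0. For the 2-APB condition, 30 μM 2-APB for 2 min beforehand and kept during compound application.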

[3] = molecular target: T2, Short transient receptor potential channel 3 (Rattus norvegicus) (UniProt Q9JMI9); test: Agonist activity at TRPC3 in rat primary glomerular mesangial cells assessed as increase in intracellular calcium level at 1 uM in presence of TRPC inhibitor […] by Fluo4-AM dye-based fluorescence assay; in short: as §1
T2 sequence (whole entry): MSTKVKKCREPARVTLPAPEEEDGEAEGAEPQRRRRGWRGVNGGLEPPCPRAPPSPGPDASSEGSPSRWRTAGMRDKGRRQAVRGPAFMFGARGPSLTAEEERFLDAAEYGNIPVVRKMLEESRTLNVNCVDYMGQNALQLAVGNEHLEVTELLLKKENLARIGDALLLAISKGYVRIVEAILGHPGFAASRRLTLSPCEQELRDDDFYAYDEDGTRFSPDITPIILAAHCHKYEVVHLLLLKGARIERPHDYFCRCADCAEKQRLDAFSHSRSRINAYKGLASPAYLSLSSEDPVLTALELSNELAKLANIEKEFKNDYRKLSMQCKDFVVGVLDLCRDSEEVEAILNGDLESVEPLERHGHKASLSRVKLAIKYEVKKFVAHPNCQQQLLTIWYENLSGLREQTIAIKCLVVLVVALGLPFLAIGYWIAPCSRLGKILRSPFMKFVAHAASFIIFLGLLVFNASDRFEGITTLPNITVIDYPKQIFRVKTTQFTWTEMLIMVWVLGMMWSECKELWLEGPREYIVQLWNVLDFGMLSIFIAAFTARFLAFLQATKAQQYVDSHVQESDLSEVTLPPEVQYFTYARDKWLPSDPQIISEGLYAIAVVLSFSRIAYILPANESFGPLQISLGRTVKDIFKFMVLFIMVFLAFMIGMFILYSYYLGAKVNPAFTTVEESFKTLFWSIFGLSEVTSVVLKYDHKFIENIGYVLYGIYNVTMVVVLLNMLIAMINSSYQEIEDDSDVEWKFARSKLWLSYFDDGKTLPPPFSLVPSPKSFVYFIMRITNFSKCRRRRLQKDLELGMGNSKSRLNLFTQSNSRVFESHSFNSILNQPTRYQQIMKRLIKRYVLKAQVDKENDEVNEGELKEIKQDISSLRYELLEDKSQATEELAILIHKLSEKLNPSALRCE

Structure (SMILES): CCOC(=O)N1CCC(c2cc(O)n3nc(C)c(-c4ccc(F)cc4)c3n2)CC1
Activity [1]: inactive

inhibition [2]: < 20%
Structure (SMILES): CCOC(=O)N1CCC(c2cc(O)n3nc(C)c(-c4ccc(C(F)(F)F)cc4)c3n2)CC1

Activity [3]: inactive
Structure (SMILES): Cc1nn2c(O)cc(C3CCN(C(=O)OCc4ccccc4)CC3)nc2c1-c1ccc(F)cc1
Activity (Rattus norvegicus): inactive
